Source: PubChem BioAssay AID635 (SRMLSC, 2007)
pIC50: −log10 of the molar value.

What follows are compounds tested on E. coli BW25113 growth inhibition, OD615 (assay: growth inhibition of wild-type E. coli BW25113 pool, dose response, OD615 (AID 635)). Settings: pooled mutant strains.
Method in brief: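 times: 20 h, 37 °C growth with compound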

**Q.** With `CC(=O)c1c(C)n([O-])c2ccccc2[n+]1=O` as the compound, how does the pIC50 read?
**A.** Its pIC50 is 4.31.

**Q.** `c1ccc(-c2cccc(-c3ccccn3)n2)nc1` was tested. Which pIC50 did it give?
**A.** Its pIC50 is 4.38.

**Q.** With `Oc1c(CN2CCCCC2)cc(Br)c2cccnc12` as the compound, how does the pIC50 read?
**A.** The pIC50 was 4.43.

**Q.** `COc1c(N2CCNC(C)C2)c(F)cc2c(=O)c(C(=O)O)cn(C3CC3)c12` (centres undefined) was tested. Which pIC50 did it give?
**A.** The pIC50 was > 6.71.

**Q.** With `CCC(=O)N1CCN(c2cc3c(cc2F)c(=O)c(C(=O)O)cn3CC)CC1` as the compound, how does the pIC50 read?
**A.** Its pIC50 is 5.40.

**Q.** `CC(=O)OCC1=C(C(=O)O)N2C(=O)[C@@H](NC(=O)Cc3cccs3)[C@H]2SC1` was tested. Which pIC50 did it give?
**A.** Its pIC50 is 4.98.

**Q.** With `CO[C@@]1(NC(=O)Cc2cccs2)C(=O)N2C(C(=O)O)=C(COC(N)=O)CS[C@@H]21` as the compound, how does the pIC50 read?
**A.** Its pIC50 is 5.01.

**Q.** `COc1cc(Cc2cnc(N)nc2N)cc(OC)c1OC` was tested. Which pIC50 did it give?
**A.** The pIC50 was 6.23.

**Q.** With `C=CCNc1ncnc2c1[nH]c1ccc(C)cc12` as the compound, how does the pIC50 read?
**A.** Its pIC50 is 4.38.

**Q.** With `CN1CCN(c2c(F)cc3c(=O)c(C(=O)O)cn4c3c2SCC4)CC1` as the compound, how does the pIC50 read?
**A.** The pIC50 was 5.95.

**Q.** How did the pIC50 turn out when `CCCCOc1ccc(NC2=NC3(CCCCC3)N=C(N)N2)cc1` was run?
**A.** Its pIC50 is 4.39.

**Q.** `CCCCNc1cc(C)nc(NCc2ccccc2)n1` was tested. Which pIC50 did it give?
**A.** Its pIC50 is 4.01.

**Q.** With `CN(C)[C@@H]1C(=O)C(C(N)=O)=C(O)[C@@]2(O)C(=O)C3=C(O)c4c(O)ccc(Cl)c4[C@@H](O)[C@H]3C[C@@H]12` as the compound, how does the pIC50 read?
**A.** The pIC50 was 6.24.

**Q.** How did the pIC50 turn out when `CCn1cc(C(=O)NCc2ccc3c(c2)OCO3)c(=O)c2cc(F)c(N3CCN(C)CC3)cc21` was run?
**A.** The pIC50 was 4.54.

**Q.** `O=S1(=O)Nc2c(ccc3cccnc23)-c2ccccc21` was tested. Which pIC50 did it give?
**A.** Its pIC50 is 4.69.

**Q.** `CCn1cc(C(=O)O)c(=O)c2cc(F)c(N3CCN(C(=O)Nc4ccccc4)CC3)cc21` was tested. Which pIC50 did it give?
**A.** Its pIC50 is 5.39.

**Q.** `NC1C2CN(c3nc4c(cc3F)c(=O)c(C(=O)O)cn4-c3ccc(F)cc3F)CC12` (centres undefined) was tested. Which pIC50 did it give?
**A.** The pIC50 was 8.22.

**Q.** `COc1ccc(OCC(O)CNc2ccc(Br)cc2)cc1` (centres undefined) was tested. Which pIC50 did it give?
**A.** Its pIC50 is 3.99.

**Q.** With `O=c1ccsn1Cc1ccccc1` as the compound, how does the pIC50 read?
**A.** Its pIC50 is 4.46.
